Screening data (PubChem BioAssay)
GalR3 antagonist: blocks the human galanin receptor 3; actives 0.44% (n = 360,000); HEK293 GalR3-CNG cAMP membrane potential fluorescence; galR3 body fused to GalR1 C-terminus; inhibition, % at 3 µM; O60755;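 active means inhibition above the screen-wide average plus 3 SD, cut at about 13% in these data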;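 further: forskolin and galanin both at EC90 stimulate the cells; cAMP rise reported by CNG channel membrane potential dye signal; 0% = forskolin plus galanin with DMSO and 100% = forskolin alone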
NadD inh: blocks S. aureus nicotinate mononucleotide adenylyltransferase; AID 602399; actives 0.78% (n = 360,000); purified NadD enzyme, colorimetric absorbance read-out; inhibition, % at 20 µM; in the data active means inhibition above about 26%
NR2E3 ag-1: human photoreceptor-specific nuclear receptor agonism; Q9Y5X4; CHO-S Gal4-NCOR/VP16-NR2E3 two-hybrid, luciferase; inhibition of corepressor binding, % at 3.98 µM; actives 0.35% (n = 360,000); AID 602229;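 active means inhibition above the mean of all tested compounds plus 3 SD, cut at about 70% in these data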;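 further: 0% = DMSO with NR2E3 transfected cells and 100% = cells lacking NR2E3 construct; higher means lower luciferase signal from less NR2E3 corepressor binding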
Target sequence (Q9Y5X4 whole entry, looked up, the tested form may be a part): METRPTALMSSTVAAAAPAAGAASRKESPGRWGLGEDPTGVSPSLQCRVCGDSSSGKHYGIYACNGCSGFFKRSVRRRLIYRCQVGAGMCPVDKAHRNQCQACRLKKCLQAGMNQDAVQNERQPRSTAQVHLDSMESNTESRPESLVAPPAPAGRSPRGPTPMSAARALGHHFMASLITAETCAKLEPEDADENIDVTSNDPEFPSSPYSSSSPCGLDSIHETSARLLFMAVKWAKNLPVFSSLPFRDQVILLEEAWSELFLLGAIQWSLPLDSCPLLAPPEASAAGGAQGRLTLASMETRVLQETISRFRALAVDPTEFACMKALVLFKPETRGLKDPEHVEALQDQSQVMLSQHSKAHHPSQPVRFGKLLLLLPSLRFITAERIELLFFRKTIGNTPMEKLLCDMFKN
NR2E3 ag-2: NR2E3 (human) agonism; AID 2300; actives 0.12% (n = 320,000); inhibition of corepressor binding, % at 4.78 µM; GST-NR2E3/biotin-RetCOR TR-FRET, 1536-well; Q9Y5X4;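 active means percent inhibition above the cutoff of mean plus 3 SD of all tested compounds, set per screening campaign, cut at about 20% in these data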;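 further: 0% = DMSO wells and 100% = biotin wells as full block of FRET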
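Test system: GST-NR2E3 and biotin-RetCOR proteins | Quantity: 1.35 nM GST-tagged NR2E3 final | Medium: Tris pH 7.5 | Also added: 7 nM biotin-RetCOR | Dosing: Compound at 4.8 µM, single dose | Timing: 5 h at 4 °C | Detection: Time-resolved FRET | Read-out basis: Percent inhibition | Benchmarks: Biotin wells as high control, 0.6% DMSO wells as low control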
bovine MsrA act: bovine methionine sulfoxide reductase A activation. purified bovine MsrA, absorbance read-out. activation, % at 10.6 µM. actives 0.3% (n = 360,000). AID 602163; in the data active means activation above about 7.5%;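 further: 0% = vehicle and 100% = reference activator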
MsrA inhibitor: inhibits bovine methionine sulfoxide reductase A. inhibition, % at 15.5 µM. purified bovine MsrA, absorbance read-out. actives 0.75% (n = 360,000); in the data active means inhibition above about 4.5%;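 further: 0% = vehicle wells with enzyme and 100% = reference inhibitor wells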
GalR3 conf: GalR3 (human) antagonism, confirmation; shares compounds with GalR3 antagonist; actives 59% (n = 1,600); HEK293 GalR3 CNG cAMP biosensor, membrane potential fluorescence; galR3 fused to GalR1 carboxy tail; challenged with forskolin and galanin at EC90; inhibition, % at 3 µM;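 active means inhibition above the primary screen's cutoff, the mean inhibition of all screened compounds plus 3 SD, cut at about 13% in these data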;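 further: 0% = forskolin plus galanin and 100% = forskolin alone with DMSO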
CNG parental: acts as nonspecific agonist in parental HEK-CNG cells; activation, % at 3 µM; shares compounds with GalR3 antagonist; actives 10% (n = 1,600); AID 652268; HEK293-CNG parental cells, cAMP membrane potential fluorescence; normalised: DMSO wells 0%, forskolin wells 100%; in the data active means activation above about 1.3%
An asterisk follows results filed as active; nt = not tested or not shown. Rows were chosen to be rich in hits. Some 2.5% of all compounds tested hit in one or more screens of this group.

SMILES	GalR3 antagonist	NadD inh	NR2E3 ag-1	NR2E3 ag-2	bovine MsrA act	MsrA inhibitor	GalR3 conf	CNG parental
CNc1nc2c(N)ncnc2n1[C@H]1O[C@@H](CO)[C@H](O)[C@@H]1O	26*	-4	-30	3	-8	1	40*	0
CCCCOc1ccc([N+](=O)[O-])cc1C(=O)O	17*	-10	13	2	-12	2	2	0
CCCn1c(=NC(=O)c2ccco2)c(C(=O)OCC)cc2c(=O)n3ccccc3nc21	-1	-4	9	1	-9	1	nt	nt
COC(=O)C1=C(C)N(C)C(=O)NC1c1cc2c(cc1[N+](=O)[O-])OCO2 (stereo not given)	-5	6	16	1	-11	1	nt	nt
CCc1cc[n+](C2=C([O-])c3ccccc3C(=O)/C2=N\S(=O)(=O)c2cccs2)cc1	-2	10	-22	-2	1	2	nt	nt
Cc1ccc2nc(SCC(=O)NCc3ccc(F)cc3)nc(=O)n2c1	18*	-1	9	0	-2	4	3	0
Nc1[nH]n2c(=O)c3c(nc2c1N=Nc1ccccc1)CCCC3	61*	16	14	-8	-14	2	28*	0
CCC(C)(C)n1nnnc1CN(Cc1cc2cc(OC)ccc2[nH]c1=O)C1CCCC1	-4	5	-11	1	-1	0	nt	nt
Cc1ccc(S(=O)(=O)Oc2ccccc2/C=N/Nc2ccc(C(=O)O)cc2)cc1	18*	-8	-5	1	-9	4	2	0
NS(=O)(=O)c1ccc(O)c(NC(=O)c2ccc([N+](=O)[O-])cc2)c1	20*	1	-28	-4	-3	1	4	0
COc1cc(C2C3=C(CCCC3=O)Nc3ccc4ncccc4c32)ccc1O (stereo not given)	15*	3	-41	3	-2	2	6	0
O=C(O)c1ccccc1C(=O)c1ccc(F)c(F)c1	17*	-5	-9	nt	-5	0	2	0
Nc1c(C(=O)CSc2ccccn2)c(=O)[nH]c(=O)n1C1CC1	-5	4	-31	3	-2	1	nt	nt
C=C(C)CN(CC)C(=O)CSc1nc(O)cc(=O)n1C1CCCC1	0	-1	-3	0	-4	-1	nt	nt
O=Cc1cn(CC(=O)N2CCCCCC2)c2ccccc12	19*	-6	-4	4	-10	0	6	0
CCc1ccc(NC(=O)N2CCCCCC2)cc1	2	-3	-57	1	-4	0	nt	nt
CCCCC(=O)N/N=C/c1ccc(-c2ccc([N+](=O)[O-])cc2)o1	0	-7	-10	0	-6	1	nt	nt
NC1=NC(=O)C(=Cc2ccccc2)S1	7	1	18	nt	-11	4	nt	nt
COc1cccc(/C=C2\SC(=S)N(NC(=O)c3ccncc3)C2=O)c1	14*	-2	-10	4	-4	3	0	0
CCc1ccc(NC(=O)C2CCN(S(=O)(=O)c3ccc4c(c3)CC(C)N4C(C)=O)CC2)cc1 (stereo not given)	38*	-4	35	3	-3	0	7	0
O=C(c1cccs1)N1CCOCC1	13*	3	-4	1	3	-1	7	0
CN1CCN(c2ccc([N+](=O)[O-])cc2C(=O)N2CCCCC2)CC1	-3	-2	-14	0	-3	1	nt	nt
COc1ccccc1OCC(=O)NCCC1=CCCCC1	nt	4	0	3	1	0	3	0
COc1ccc(OC[C@@H](O)CNC(=O)c2cccc3c2C(=O)c2ccc(Cl)cc2S3(=O)=O)cc1	78*	2	0	1	-6	0	58*	0
CC(=O)Nc1ccc(/C(C)=N/NC(=O)c2ccc(CN3CCOCC3)cc2)cc1	-1	-4	-22	1	0	2	nt	nt
SMILES	GalR3 antagonist	NadD inh	NR2E3 ag-1	NR2E3 ag-2	bovine MsrA act	MsrA inhibitor	GalR3 conf	CNG parental
CCn1c(O)c(/C=N/N=C2CCCCC2)c2cc(C3=NNC(=O)CC3)ccc21	25*	4	1	-3	-3	0	6	0
Cc1ccc(C(c2sc3ncnn3c2O)N2CC(C)CC(C)C2)cc1 (stereo not given)	nt	6	-26	-1	0	1	nt	nt
COc1ccccc1C(=O)Nc1cc2c(cc1C(=O)O)OCCCO2	13*	-8	-31	-2	-1	2	3	0
C#CC(C)OC(=O)C(C)NC(=O)c1ccccc1 (stereo not given)	nt	0	4	1	-3	-1	14*	0
COc1c(O)cc2c(c1O)C1OC(CO)C(O)C(O)C1OC2=O (stereo not given)	nt	-4	11	2	-1	2	nt	nt
COc1ccc(CCNC(=O)c2csc3c2CCCC3)cc1OC	13*	-2	-3	6	-1	2	3	0
O=C(O)c1ccccc1/C=N/Nc1ccc(S(=O)(=O)N2CCOCC2)cc1[N+](=O)[O-]	-1	0	-9	2	0	3	nt	nt
CCCCCCCCCn1ccc(=N)cc1	96*	-3	12	0	-1	2	110*	0
N#Cc1ccc(CN2CCN(C(=O)CNC(=O)Cc3cccc4ccccc34)CC2)cc1	22*	0	12	nt	-2	-1	10	0
COc1cc(C(=O)Nc2cccc(S(=O)(=O)N3CCCC3)c2)cc(OC)c1C	14*	3	-2	-1	-4	-1	12	1
Cn1cnnc1SCc1ccccc1	-5	-4	-24	5	1	0	nt	nt
Cc1ccccc1-c1nnn(CC(=O)Nc2ccc3c(c2)OCCO3)n1	16*	-9	-25	2	0	0	19*	1
O=C(Oc1ccccc1-c1nnco1)c1ccccc1	-4	-4	-8	2	1	2	nt	nt
Cc1cc(C(=O)Nc2cccc3ccccc23)c(C)o1	-10	-6	-30	-3	4	-1	nt	nt
CC(C)CC(NC(=O)c1cccc(Cl)c1)C(=O)O (stereo not given)	0	-4	4	-1	-3	2	nt	nt
CCOc1ccc(NC(=S)NC(=O)c2c(Cl)cnn2CC)c([N+](=O)[O-])c1	14*	-13	-28	0	1	1	9	0
